# Experimental data reported in the M2OR odorant receptor database.
# Changes are numbered by the printed parent chain.
# Key:
# Details in all cases: stereoisomer not certain
# OR56B4 (Homo sapiens) = target: T1, OR56B4 (Homo sapiens) (UniProt Q8NH76)
# T1 sequence (whole entry): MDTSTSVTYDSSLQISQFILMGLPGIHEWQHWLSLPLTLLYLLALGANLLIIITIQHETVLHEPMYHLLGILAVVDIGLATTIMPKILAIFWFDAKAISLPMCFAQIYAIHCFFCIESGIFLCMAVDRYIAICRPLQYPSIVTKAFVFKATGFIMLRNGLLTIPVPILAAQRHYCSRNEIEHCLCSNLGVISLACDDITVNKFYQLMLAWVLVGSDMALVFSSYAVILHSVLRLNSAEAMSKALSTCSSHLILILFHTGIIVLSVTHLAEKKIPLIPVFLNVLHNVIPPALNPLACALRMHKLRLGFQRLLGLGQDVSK
# In short: (§1)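 Transient luciferase assays in mammalian cell lines were common, though methods varied by source. The values come from published papers and their supplementary material, with extra details from the original authors when needed. Responsive refers to a measured signal the original authors judged statistically different from baseline, and non-responsive (inactive) to the remainder.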
# OR5A1 (Homo sapiens) = target: T2, OR5A1 (Homo sapiens) (UniProt Q8NGJ0)
# T2 sequence (whole entry): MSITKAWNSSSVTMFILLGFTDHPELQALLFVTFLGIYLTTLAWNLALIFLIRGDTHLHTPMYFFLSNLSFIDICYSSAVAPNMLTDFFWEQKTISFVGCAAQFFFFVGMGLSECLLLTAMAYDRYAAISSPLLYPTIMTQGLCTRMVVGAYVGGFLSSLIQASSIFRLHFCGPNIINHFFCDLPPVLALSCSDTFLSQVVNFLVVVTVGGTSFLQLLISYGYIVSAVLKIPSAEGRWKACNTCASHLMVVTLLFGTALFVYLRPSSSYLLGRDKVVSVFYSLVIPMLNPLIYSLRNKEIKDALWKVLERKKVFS
# In short: as §1
# OR5A1 D183N = test system: T3, OR5A1 D183N
# T3 sequence (whole entry): T2 sequence (whole entry) with D183N
# In short: as §1
# OR5A2 (Homo sapiens) = target: T4, OR5A2 (Homo sapiens) (UniProt Q8NGI9)
# T4 sequence (whole entry): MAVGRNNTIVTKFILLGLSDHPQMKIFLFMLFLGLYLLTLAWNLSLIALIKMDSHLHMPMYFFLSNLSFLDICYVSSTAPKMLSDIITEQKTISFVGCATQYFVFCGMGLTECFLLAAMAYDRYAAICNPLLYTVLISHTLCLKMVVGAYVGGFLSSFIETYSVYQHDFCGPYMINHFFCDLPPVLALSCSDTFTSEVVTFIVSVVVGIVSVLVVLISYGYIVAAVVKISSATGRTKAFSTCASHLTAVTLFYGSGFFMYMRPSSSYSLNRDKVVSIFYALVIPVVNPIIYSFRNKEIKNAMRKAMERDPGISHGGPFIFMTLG
# In short: as §1
# OR5AC2 (Homo sapiens) = target: T5, OR5AC2 (Homo sapiens) (UniProt Q9NZP5)
# T5 sequence (whole entry): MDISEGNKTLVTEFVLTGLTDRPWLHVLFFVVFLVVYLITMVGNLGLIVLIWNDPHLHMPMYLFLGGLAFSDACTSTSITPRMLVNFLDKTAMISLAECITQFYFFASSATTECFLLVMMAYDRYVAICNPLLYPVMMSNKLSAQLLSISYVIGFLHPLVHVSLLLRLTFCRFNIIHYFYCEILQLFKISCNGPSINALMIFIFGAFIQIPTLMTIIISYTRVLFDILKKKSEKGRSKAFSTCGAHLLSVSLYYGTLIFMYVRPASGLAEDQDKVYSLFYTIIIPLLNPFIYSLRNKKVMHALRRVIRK
# In short: as §1
# OR5AK2 (Homo sapiens) = target: T6, OR5AK2 (Homo sapiens) (UniProt Q8NH90)
# T6 sequence (whole entry): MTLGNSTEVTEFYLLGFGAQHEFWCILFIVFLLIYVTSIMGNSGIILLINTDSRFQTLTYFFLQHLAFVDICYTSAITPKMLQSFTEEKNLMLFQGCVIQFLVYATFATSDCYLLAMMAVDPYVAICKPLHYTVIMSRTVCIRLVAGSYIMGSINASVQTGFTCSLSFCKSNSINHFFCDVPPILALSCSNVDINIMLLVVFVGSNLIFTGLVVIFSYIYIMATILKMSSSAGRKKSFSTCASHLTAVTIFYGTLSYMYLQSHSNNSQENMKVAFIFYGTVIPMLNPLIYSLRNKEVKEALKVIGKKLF
# In short: as §1
# OR5AN1 (Homo sapiens) = target: T7, OR5AN1 (Homo sapiens) (UniProt Q8NGI8)
# T7 sequence (whole entry): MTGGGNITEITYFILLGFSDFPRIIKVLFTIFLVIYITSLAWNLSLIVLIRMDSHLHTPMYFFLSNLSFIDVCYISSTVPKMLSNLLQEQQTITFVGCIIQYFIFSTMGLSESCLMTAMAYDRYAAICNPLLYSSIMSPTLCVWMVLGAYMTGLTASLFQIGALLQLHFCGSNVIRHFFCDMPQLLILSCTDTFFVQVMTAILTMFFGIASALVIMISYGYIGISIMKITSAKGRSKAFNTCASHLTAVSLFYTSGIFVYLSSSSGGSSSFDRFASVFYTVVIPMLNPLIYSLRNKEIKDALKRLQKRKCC
# In short: as §1
# OR5AP2 (Homo sapiens) = target: T8, OR5AP2 (Homo sapiens) (UniProt Q8NGF4)
# T8 sequence (whole entry): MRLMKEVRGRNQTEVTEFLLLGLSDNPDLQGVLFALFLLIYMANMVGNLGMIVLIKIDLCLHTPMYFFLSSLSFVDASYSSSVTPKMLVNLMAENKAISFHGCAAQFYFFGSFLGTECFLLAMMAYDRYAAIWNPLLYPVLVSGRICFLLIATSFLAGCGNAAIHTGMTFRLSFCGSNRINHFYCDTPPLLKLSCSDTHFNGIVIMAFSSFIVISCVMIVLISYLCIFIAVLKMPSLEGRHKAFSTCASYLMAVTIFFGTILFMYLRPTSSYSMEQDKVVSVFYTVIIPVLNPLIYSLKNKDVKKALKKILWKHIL
# In short: as §1
# 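Further: active if original authors judged signal statistically different from baseline.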
structure (smiles),measurement,setting,value
Cc1cnc(C)c(C)n1,odorant receptor agonist call,OR56B4 (Homo sapiens),inactive
same,odorant receptor agonist call,OR5A1 (Homo sapiens),inactive
same,odorant receptor agonist call,OR5A1 D183N,inactive
same,odorant receptor agonist call,OR5A2 (Homo sapiens),inactive
same,odorant receptor agonist call,OR5AC2 (Homo sapiens),inactive
same,odorant receptor agonist call,OR5AK2 (Homo sapiens),inactive
same,odorant receptor agonist call,OR5AN1 (Homo sapiens),inactive
same,odorant receptor agonist call,OR5AP2 (Homo sapiens),inactive
CC(=O)C=CC1=C(C)CCCC1(C)C,odorant receptor agonist call,OR5AC2 (Homo sapiens),inactive
CCCCCC1C(=O)CCC1CC(=O)OC (configuration not stated),odorant receptor agonist call,OR5AC2 (Homo sapiens),inactive
CCCCCCC=CCCC=O,odorant receptor agonist call,OR56B4 (Homo sapiens),inactive
same,odorant receptor agonist call,OR5A1 (Homo sapiens),inactive
same,odorant receptor agonist call,OR5A1 D183N,inactive
same,odorant receptor agonist call,OR5A2 (Homo sapiens),inactive
same,odorant receptor agonist call,OR5AC2 (Homo sapiens),inactive
same,odorant receptor agonist call,OR5AK2 (Homo sapiens),inactive
same,odorant receptor agonist call,OR5AN1 (Homo sapiens),inactive
same,odorant receptor agonist call,OR5AP2 (Homo sapiens),inactive
CC1=C(O)C(=O)C(C)O1 (configuration not stated),odorant receptor agonist call,OR56B4 (Homo sapiens),inactive
same,odorant receptor agonist call,OR5A1 (Homo sapiens),inactive
same,odorant receptor agonist call,OR5A1 D183N,inactive
same,odorant receptor agonist call,OR5A2 (Homo sapiens),inactive
same,odorant receptor agonist call,OR5AC2 (Homo sapiens),inactive
same,odorant receptor agonist call,OR5AK2 (Homo sapiens),inactive
same,odorant receptor agonist call,OR5AN1 (Homo sapiens),inactive
same,odorant receptor agonist call,OR5AP2 (Homo sapiens),inactive
CCCC(S)CCOC(C)=O (configuration not stated),odorant receptor agonist call,OR56B4 (Homo sapiens),inactive
same,odorant receptor agonist call,OR5A1 (Homo sapiens),inactive
same,odorant receptor agonist call,OR5A1 D183N,inactive
same,odorant receptor agonist call,OR5A2 (Homo sapiens),inactive
same,odorant receptor agonist call,OR5AC2 (Homo sapiens),inactive
same,odorant receptor agonist call,OR5AK2 (Homo sapiens),inactive
same,odorant receptor agonist call,OR5AN1 (Homo sapiens),inactive
same,odorant receptor agonist call,OR5AP2 (Homo sapiens),inactive
COc1ccc(C)cc1,odorant receptor agonist call,OR5AC2 (Homo sapiens),inactive
CCCCC(S)C(C)CO (configuration not stated),odorant receptor agonist call,OR56B4 (Homo sapiens),active
same,odorant receptor agonist call,OR5A1 (Homo sapiens),inactive
same,odorant receptor agonist call,OR5A2 (Homo sapiens),inactive
same,odorant receptor agonist call,OR5AC2 (Homo sapiens),inactive
same,odorant receptor agonist call,OR5AK2 (Homo sapiens),inactive
same,odorant receptor agonist call,OR5AN1 (Homo sapiens),inactive
same,odorant receptor agonist call,OR5AP2 (Homo sapiens),inactive
CCCCCC(S)C(C)CO (configuration not stated),odorant receptor agonist call,OR56B4 (Homo sapiens),inactive
same,odorant receptor agonist call,OR5A1 (Homo sapiens),inactive
same,odorant receptor agonist call,OR5A2 (Homo sapiens),inactive
same,odorant receptor agonist call,OR5AC2 (Homo sapiens),inactive
same,odorant receptor agonist call,OR5AK2 (Homo sapiens),inactive
same,odorant receptor agonist call,OR5AN1 (Homo sapiens),inactive
same,odorant receptor agonist call,OR5AP2 (Homo sapiens),inactive
CC1CC(C)(c2ccccc2)CO1 (configuration not stated),odorant receptor agonist call,OR5AC2 (Homo sapiens),inactive
CCC(=O)C=CC1C(C)=CCCC1(C)C (configuration not stated),odorant receptor agonist call,OR5AC2 (Homo sapiens),inactive
O=C1CCCCCCCCCCCCCC1,odorant receptor agonist call,OR5AN1 (Homo sapiens),active
O=C1C=CCCCCCCCCCCCCO1,odorant receptor agonist call,OR5AN1 (Homo sapiens),active
CCC(=O)OCC(C)(C)OC(C)C1CCCC(C)(C)C1 (configuration not stated),odorant receptor agonist call,OR5AN1 (Homo sapiens),inactive
COC1CC2CC1C1CC(C=O)CC21 (configuration not stated),odorant receptor agonist call,OR5AC2 (Homo sapiens),inactive
O=C1CCCCCCCCCC1,odorant receptor agonist call,OR5AN1 (Homo sapiens),inactive
CCCCCC1COCCC1OC(C)=O (configuration not stated),odorant receptor agonist call,OR5AC2 (Homo sapiens),inactive
C=CC(C)(CCC=C(C)C)OC(C)=O (configuration not stated),odorant receptor agonist call,OR5AC2 (Homo sapiens),inactive
CC1CCCCCCCCCCCC(=O)C1 (configuration not stated),odorant receptor agonist call,OR5AN1 (Homo sapiens),active
CCC=C(C)C(O)CCCCC (configuration not stated),odorant receptor agonist call,OR5AC2 (Homo sapiens),inactive
C=CCOC(=O)COCCC(C)C,odorant receptor agonist call,OR5AC2 (Homo sapiens),inactive
O=C1CCCCCC=CCCCCCCCCO1,odorant receptor agonist call,OR5AN1 (Homo sapiens),active
CC1CC=CCCCCCCCCC(=O)C1 (configuration not stated),odorant receptor agonist call,OR5AN1 (Homo sapiens),active
C=CC(C)(O)CCC=C(C)CCC=C(C)C (configuration not stated),odorant receptor agonist call,OR5AC2 (Homo sapiens),inactive
CCCCCCCCCCCCCC(C)=O,odorant receptor agonist call,OR5AN1 (Homo sapiens),inactive
Cc1ccc(C(C)C)cc1O,odorant receptor agonist call,OR5AC2 (Homo sapiens),inactive
OC1CCCCCCCCCCCCCC1,odorant receptor agonist call,OR5AN1 (Homo sapiens),inactive
CC1C(C)(C)C2=C(C(=O)CCC2)C1(C)C (configuration not stated),odorant receptor agonist call,OR5AN1 (Homo sapiens),inactive
CC(C)=CCCC(C)CC=O (configuration not stated),odorant receptor agonist call,OR5AC2 (Homo sapiens),inactive
O=C1CCCCCCC=CCCCCCCC1,odorant receptor agonist call,OR5AN1 (Homo sapiens),active
O=C1CCCC=CCCCCCCCCCC1,odorant receptor agonist call,OR5AN1 (Homo sapiens),active
CC1=CCC2CC1C2(C)C (configuration not stated),odorant receptor agonist call,OR5AC2 (Homo sapiens),inactive
CCCCC1CCC(=O)O1 (configuration not stated),odorant receptor agonist call,OR5AC2 (Homo sapiens),inactive
C1CCCCCCCCCCCCCC1,odorant receptor agonist call,OR5AN1 (Homo sapiens),inactive
O=C1CCCCCCCCC1,odorant receptor agonist call,OR5AN1 (Homo sapiens),inactive
CC1CC=CCCCCCCCCCC(=O)C1 (configuration not stated),odorant receptor agonist call,OR5AN1 (Homo sapiens),active
CCCCCCCC(=O)CCCCCCC,odorant receptor agonist call,OR5AN1 (Homo sapiens),inactive
